In series [1] the test system is Pseudomonas aeruginosa. The series can be described thus: Antimicrobial activity against Pseudomonas aeruginosa PAO1 after 3 hrs by bactericidal assay. It is filed as functional. The following applies: PAO1, 3 h. The method, boiled down:
(§1)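 Mid-log cultures grown in Iso-Sensitest broth, diluted to 1 × 10⁶–5 × 10⁶ CFU/ml in 10 mM potassium phosphate with 1% (vol/vol) Iso-Sensitest broth, pH 7.4. Peptides (monomer made by 10 mM DTT reduction overnight at room temperature, or dimer; oxidation state checked by MS) are incubated with 100 μl cells at 37°C for 3 h. Tenfold dilutions are plated and CFU counted next day. MBC is >99.99% killing, in duplicate on three occasions, taken as the mean. Mann-Whitney U test.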

The test system of a further series is Acinetobacter baumannii. Nature of the series: Antimicrobial activity against Acinetobacter baumannii ATCC 19606 after 3 hrs by bactericidal assay. The following applies: ATCC 19606 = CIP 70.34 = JCM 6841, 3 h. The series is classed as functional. The method, boiled down: as §1
For a further series, the system named is Burkholderia cenocepacia. Nature of the series: Antimicrobial activity against Burkholderia cenocepacia J2315 after 3 hrs by bactericidal assay. The series is classed as functional. The following applies: J2315, 3 h.
A further series has as its system Escherichia coli. Nature of the series: Antimicrobial activity against Escherichia coli ATCC 25922 after 3 hrs by bactericidal assay. The series is classed as functional. The following applies: ATCC 25922, 3 h. The method, boiled down:
as §1

The next series deals with Enterococcus faecalis. Nature of the series: Antimicrobial activity against Enterococcus faecalis ATCC 700802 after 3 hrs by bactericidal assay. The following applies: ATCC 700802, 3 h. It is filed as functional. The method in brief:
as §1

Series [2] has as its system Staphylococcus aureus. Nature of the series: Antimicrobial activity against Staphylococcus aureus ATCC 25923 after 3 hrs by bactericidal assay. It is filed as functional. The following applies: ATCC 25923, 3 h. The method in brief: as §1
The test system of series [3] is Staphylococcus aureus. Nature of the series: Antibacterial activity against methicillin-resistant Staphylococcus aureus J2918 after 3 hrs by bactericidal assay. It is filed as functional. The following applies: J2918, 3 h. The method in brief: as §1
In series [4] the test system is Pseudomonas aeruginosa. The series can be described thus: Antimicrobial activity against Pseudomonas aeruginosa PAO1 after 3 hrs by bactericidal assay in presence of 200 mM NaCl. The series is classed as functional, organism-based. The method, boiled down: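 Mid-log P. aeruginosa was grown in Iso-Sensitest broth and diluted in 10 mM potassium phosphate with 1% broth, pH 7.4, with sodium chloride added. Peptide dilutions were incubated with 1 × 10⁵ to 5 × 10⁵ CFU per 100 μl at 37°C for 3 h, then CFU were plated. MBC is >99.99% kill, the mean of duplicates from three independent runs.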

Series [5] relates to Pseudomonas aeruginosa. The series can be described thus: Antimicrobial activity against Pseudomonas aeruginosa PAO1 after 3 hrs by bactericidal assay in presence of 10 mM NaCl. The series is classed as functional. The settings on record: PAO1, 3 h. The method, boiled down:
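P. aeruginosa PAO1 at mid-log in Iso-Sensitest broth, diluted to 1 × 10⁶–5 × 10⁶ CFU/ml in 10 mM potassium phosphate/1% Iso-Sensitest broth, pH 7.4, with 10 mM NaCl added. Dimeric peptides are incubated with 100 μl cells at 37°C for 3 h, then plated as tenfold dilutions with CFU counted next day. MBC is >99.99% killing, from duplicates on three occasions. Mann-Whitney U test.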

Series [6] relates to Pseudomonas aeruginosa. Nature of the series: Antimicrobial activity against Pseudomonas aeruginosa PAO1 assessed as bacterial killing at 16.5 uM after 3 hrs by bactericidal assay. The series is classed as functional, organism-based.
In series [7] the test system is Staphylococcus aureus. The series can be described thus: Stability of the compound in Staphylococcus aureus ATCC 25923 after 4 hrs by LC-MS analysis. It is filed as ADME, organism-based. The method, boiled down:
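Peptide is incubated with S. aureus ATCC 25923 for 4 h. Peptide integrity is then assessed by LC-MS as peak area relative to the sample before incubation.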

Series [8] deals with Pseudomonas aeruginosa. Nature of the series: Antimicrobial activity against Pseudomonas aeruginosa PAO1 at 20 uM. It is filed as functional, organism-based.
For series [9], the system named is Staphylococcus aureus. Nature of the series: Antimicrobial activity against Staphylococcus aureus ATCC 25923 at 20 uM. It is filed as functional, organism-based.

Converted amounts (≈) assume the structure as drawn. The source made the active and inactive calls. No cut-off for these calls is given here.

14 compounds from ChEMBL document CHEMBL1255436, “Peptide fragments of a beta-defensin derivative with potent bactericidal activity” (Antimicrob Agents Chemother, 2010) can be followed below.

`CC[C@H](C)[C@H](NC(=O)[C@H](CCCNC(=N)N)NC(=O)[C@H](C)NC(=O)[C@H](Cc1ccccc1)NC(=O)[C@H](Cc1ccccc1)NC(=O)[C@H](CCCCN)NC(=O)[C@H](CCCNC(=N)N)NC(=O)[C@H](CC(C)C)NC(=O)[C@@H](NC(=O)[C@H](CCCCN)NC(=O)[C@@H]1CCCN1C(=O)[C@H](CC(C)C)NC(=O)[C@@H](N)Cc1ccccc1)[C@H](C)O)C(=O)N[C@@H](CCCNC(=N)N)C(=O)NCC(=O)NCC(=O)N[C@@H](CCCNC(=N)N)C(=O)N[C@@H](C)C(=O)N[C@@H](C)C(=O)N[C@H](C(=O)N[C@@H](CC(C)C)C(=O)N[C@@H](CC(N)=O)C(=O)N[C@@H](C)C(=O)O)C(C)C`: the MBC against Pseudomonas aeruginosa [1] was above 48 µg/mL; in the series on Acinetobacter baumannii, above 22 µg/mL; with Burkholderia cenocepacia it was above 20 µg/mL; against Escherichia coli, above 20 µg/mL; against Enterococcus faecalis it was above 20 µg/mL; in the series with Staphylococcus aureus [2], above 205 µg/mL. Moreover, the MBC in the series with Staphylococcus aureus [3] was above 40 µg/mL.

Regarding `CC[C@H](C)[C@@H]1NC(=O)[C@H](CCC(N)=O)NC(=O)[C@H](CCC(=O)O)NC(=O)[C@H](CCC(=O)O)NC(=O)[C@H](CCCCN)NC(=O)CNC(=O)[C@H](CC(C)C)NC(=O)[C@@H]2CSSC[C@@H](C(=O)N[C@@H](CCCNC(=N)N)C(=O)N[C@@H](CCCCN)C(=O)N[C@@H](CCCCN)C(=O)N[C@@H](CCCCN)C(=O)O)NC(=O)[C@@H]3CSSC[C@H](NC(=O)[C@H](Cc4ccccc4)NC(=O)[C@H](Cc4ccccc4)NC(=O)[C@H](CCCCN)NC(=O)[C@H](CCCNC(=N)N)NC(=O)[C@H](CC(C)C)NC(=O)[C@@H](NC(=O)[C@H](CCCCN)NC(=O)[C@@H]4CCCN4C(=O)[C@H](CC(C)C)NC(=O)[C@@H](N)Cc4ccccc4)[C@H](C)O)C(=O)N[C@@H](CCCNC(=N)N)C(=O)N[C@@H]([C@@H](C)CC)C(=O)N[C@@H](CCCNC(=N)N)C(=O)NCC(=O)NCC(=O)N[C@@H](CCCNC(=N)N)C(=O)N[C@@H](CSSC[C@H](NC(=O)[C@H](CCCNC(=N)N)NC(=O)CNC1=O)C(=O)N[C@@H](CO)C(=O)N[C@@H](CC(N)=O)C(=O)N[C@@H](CO)C(=O)NCC(=O)N[C@@H](CCCNC(=N)N)C(=O)N[C@@H](CCCCN)C(=O)N3)C(=O)N[C@@H](C)C(=O)N[C@@H](C(C)C)C(=O)N[C@@H](CC(C)C)C(=O)N[C@@H](CC(N)=O)C(=O)N2`, the MBC was 0.3 µg/mL (≈ 0.0579 µM) in the series on Pseudomonas aeruginosa [1]; 0.3 µg/mL (≈ 0.0579 µM) against Acinetobacter baumannii; 0.6 µg/mL (≈ 0.116 µM) with Burkholderia cenocepacia; above 205 µg/mL against Escherichia coli; 1.2 µg/mL (≈ 0.231 µM) with Enterococcus faecalis; 1 µg/mL (≈ 0.193 µM) with Staphylococcus aureus [2]. This compound gave an MBC in the series with Staphylococcus aureus [3] above 48 µg/mL.

Regarding `CC(C)C[C@H](NC(=O)[C@@H](NC(=O)[C@H](CCCCN)NC(=O)[C@@H]1CCCN1C(=O)[C@H](CC(C)C)NC(=O)[C@@H](N)Cc1ccccc1)[C@H](C)O)C(=O)N[C@@H](CCCNC(=N)N)C(=O)N[C@@H](CCCCN)C(=O)N[C@@H](Cc1ccccc1)C(=O)N[C@@H](Cc1ccccc1)C(=O)O`, the MBC with Pseudomonas aeruginosa [1] was 1.3 µg/mL (≈ 1 µM); with Acinetobacter baumannii it was 0.75 µg/mL (≈ 0.578 µM); in the series on Burkholderia cenocepacia, above 48 µg/mL; against Escherichia coli it was 3 µg/mL (≈ 2.31 µM); against Enterococcus faecalis, 1.2 µg/mL (≈ 0.925 µM); against Staphylococcus aureus [2] it was 1.2 µg/mL (≈ 0.925 µM). Besides, the MBC with Staphylococcus aureus [3] is 2.4 µg/mL (≈ 1.85 µM). In the series with Pseudomonas aeruginosa [4], the outcome was Active.

In the case of `CC[C@H](C)[C@H](NC(=O)[C@H](CCC(N)=O)NC(=O)[C@H](CCC(=O)O)NC(=O)[C@H](CCC(=O)O)NC(=O)[C@H](CCCCN)NC(=O)CNC(=O)[C@H](CC(C)C)NC(=O)[C@H](C)NC(=O)[C@H](CC(N)=O)NC(=O)[C@H](CC(C)C)NC(=O)[C@@H](NC(=O)[C@H](C)NC(=O)[C@H](C)NC(=O)[C@H](CCCNC(=N)N)NC(=O)CNC(=O)CNC(=O)[C@H](CCCNC(=N)N)NC(=O)[C@H](NC(=O)[C@H](CCCNC(=N)N)NC(=O)[C@H](C)NC(=O)[C@H](Cc1ccccc1)NC(=O)[C@H](Cc1ccccc1)NC(=O)[C@H](CCCCN)NC(=O)[C@H](CCCNC(=N)N)NC(=O)[C@@H](N)CC(C)C)[C@@H](C)CC)C(C)C)C(=O)NCC(=O)N[C@@H](CCCNC(=N)N)C(=O)N[C@@H](C)C(=O)N[C@@H](CO)C(=O)N[C@@H](CC(N)=O)C(=O)N[C@@H](CO)C(=O)NCC(=O)N[C@@H](CCCNC(=N)N)C(=O)N[C@@H](CCCCN)C(=O)N[C@@H](CS)C(=O)N[C@@H](C)C(=O)N[C@@H](CCCNC(=N)N)C(=O)N[C@@H](CCCCN)C(=O)N[C@@H](CCCCN)C(=O)N[C@@H](CCCCN)C(=O)O`, the MBC in the series on Pseudomonas aeruginosa [1] was 0.7 µg/mL (≈ 0.158 µM); in the series with Escherichia coli it was 2.5 µg/mL (≈ 0.563 µM); against Enterococcus faecalis it was 1.25 µg/mL (≈ 0.281 µM); in the series with Staphylococcus aureus [2], 1.4 µg/mL (≈ 0.315 µM); against Staphylococcus aureus [3], 2.5 µg/mL (≈ 0.563 µM). In the series on Pseudomonas aeruginosa [4], the outcome was Active.

Regarding H-AAVLNA-OH, the MBC in the series with Pseudomonas aeruginosa [1] and against Staphylococcus aureus [2] was above 83.5 µg/mL throughout.

On to H-AAVLNALGKEEQIGRASNSGRKCARKKK-OH, for which the MBC in the series with Pseudomonas aeruginosa [1] was above 16.5 µg/mL; with Acinetobacter baumannii, above 10 µg/mL; against Escherichia coli, above 10 µg/mL; with Enterococcus faecalis, above 5 µg/mL; in the series with Staphylococcus aureus [2] it was above 16.5 µg/mL; with Staphylococcus aureus [3] it was above 10 µg/mL.

Take “H-FFARIRGGRAAVLNALGKEEQIGRASNSGRKCARKKK-OH”: the MBC amounted to 1.1 µg/mL with Pseudomonas aeruginosa [1]; 2.9 µg/mL against Acinetobacter baumannii; 10 µg/mL in the series on Escherichia coli; 1.9 µg/mL against Enterococcus faecalis; 1.5 µg/mL in the series on Staphylococcus aureus [2]; 2.2 µg/mL with Staphylococcus aureus [3]. Besides, in the series on Pseudomonas aeruginosa [5], the MBC turned out to be 10 µM.

Consider H-GGRAAVLNALGKEEQIGRASNSGRKCARKKK-OH, for which the MBC was above 15.2 µg/mL against Pseudomonas aeruginosa [1]; above 10 µg/mL in the series on Acinetobacter baumannii; above 10 µg/mL with Escherichia coli; above 5 µg/mL against Enterococcus faecalis; above 15.2 µg/mL with Staphylococcus aureus [2]; above 10 µg/mL against Staphylococcus aureus [3]. The outcome in the series with Pseudomonas aeruginosa [6] was inactive. The Stability result in the series with Staphylococcus aureus [7] is given as “Stable”.

On to H-IRGGRAAVLNALGKEEQIGRAS-OH, for which the MBC with Pseudomonas aeruginosa [1] is 1.2 µg/mL; with Acinetobacter baumannii, 2.4 µg/mL; with Burkholderia cenocepacia, above 205 µg/mL; in the series on Escherichia coli it was 38.6 µg/mL; in the series on Enterococcus faecalis it was 4.8 µg/mL; in the series with Staphylococcus aureus [2], above 48 µg/mL. In the series with Staphylococcus aureus [3], the MBC is above 22 µg/mL.

For H-LGKEEQIGRASNSGRKCARKKK-OH, the MBC in the series on Pseudomonas aeruginosa [1] was above 33 µg/mL; against Acinetobacter baumannii, above 48 µg/mL; in the series on Burkholderia cenocepacia it was above 22 µg/mL; against Enterococcus faecalis, 0.6 µg/mL; against Staphylococcus aureus [2] it was 1.2 µg/mL; in the series with Staphylococcus aureus [3], above 205 µg/mL.

For the compound H-LRKFFARIRGGR-OH, the minimum bactericidal concentration (MBC) against Acinetobacter baumannii is 19 µg/mL; against Burkholderia cenocepacia, 16.5 µg/mL; in the series on Enterococcus faecalis, above 22 µg/mL; in the series with Staphylococcus aureus [2], 12.1 µg/mL; against Staphylococcus aureus [3], 7.1 µg/mL. The outcome in the series with Pseudomonas aeruginosa [4] was Active.

With H-RGGRAAVLNA-OH, the minimum bactericidal concentration (MBC) is 1.2 µg/mL in the series on Pseudomonas aeruginosa [1]; above 205 µg/mL with Acinetobacter baumannii; 38.6 µg/mL with Burkholderia cenocepacia; 9.6 µg/mL in the series on Escherichia coli; above 48 µg/mL in the series on Enterococcus faecalis; above 22 µg/mL against Staphylococcus aureus [2]. In the series on Staphylococcus aureus [3], this compound came in with an MBC of 1.2 µg/mL.

As for H-RIRGGRAAVLNA-OH, the outcome with Pseudomonas aeruginosa [8] and in the series on Staphylococcus aureus [9] was inactive.

In the case of H-RIRGGRAAVLNALGKEEQIGRASNSGRKCARKKK-OH, the MBC against Pseudomonas aeruginosa [1] was 1.7 µg/mL; against Acinetobacter baumannii, 2.5 µg/mL; against Escherichia coli it was above 10 µg/mL; with Enterococcus faecalis, above 5 µg/mL; in the series with Staphylococcus aureus [2], 5.9 µg/mL; with Staphylococcus aureus [3] it was above 10 µg/mL.
